Only some compounds are listed: those with a hit (about 2.9% of all), similar ones and a draw of the others.
Kir21 inh = blocks the mouse Kir2.1 inward-rectifier potassium channel. P35561. actives 0.85% (n = 310,000). AID 1672. HEK293-Kir2.1, FluxOR thallium flux fluorescence; active compounds read low. B-score at 10 µM;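 active means fluorescence ratio B-score at or below minus 3 SD of library scores, with starting-brightness B-score within 2 SD, cut at about -4.2 in these data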;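 further: channel flux triggered by added potassium and thallium sulfate stimulus; B-score of peak minus minimum fluorescence over baseline after thallium stimulus; more negative B-score means stronger Kir2.1 block with less thallium influx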
TRPC4 agonist = activators of mouse TRPC4 channel | Q9QUQ5 | HEK293 TRPC4beta/mu-opioid, Fluo4 calcium fluorescence; active compounds read high | B-score at 10 µM | actives 0.49% (n = 310,000) | AID 2237;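 active means B-score above 5 SD of library B-scores, and initial fluorescence ratio not above library mean plus 5 SD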;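 further: positive B-score marks a calcium rise read as TRPC4 activation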
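system = HEK293 cells stably co-expressing mouse TRPC4beta and mu-opioid receptor | schedule = Fluo4 dye loading 45 min at room temperature, 110 s recording | measure = B-scored integrated calcium fluorescence ratio | signal = Fluo4 calcium-sensitive dye fluorescence, kinetic, 1 Hz baseline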
TRPC6 inhibitor = blocks the mouse TRPC6 cation channel. actives 1.1% (n = 310,000). HEK293-TRPC6, membrane potential dye, ACh-evoked depolarization; active compounds read low. Q61143. B-score at 10 µM. AID 2553;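 active means B-score under library mean minus 3 SD, initial fluorescence not abnormally high, positive integrated signal ratio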;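 further: B-score derived from integrated fluorescence ratio over the kinetic read; more negative B-score means stronger inhibition of depolarization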
Target sequence (Q61143 whole entry, looked up): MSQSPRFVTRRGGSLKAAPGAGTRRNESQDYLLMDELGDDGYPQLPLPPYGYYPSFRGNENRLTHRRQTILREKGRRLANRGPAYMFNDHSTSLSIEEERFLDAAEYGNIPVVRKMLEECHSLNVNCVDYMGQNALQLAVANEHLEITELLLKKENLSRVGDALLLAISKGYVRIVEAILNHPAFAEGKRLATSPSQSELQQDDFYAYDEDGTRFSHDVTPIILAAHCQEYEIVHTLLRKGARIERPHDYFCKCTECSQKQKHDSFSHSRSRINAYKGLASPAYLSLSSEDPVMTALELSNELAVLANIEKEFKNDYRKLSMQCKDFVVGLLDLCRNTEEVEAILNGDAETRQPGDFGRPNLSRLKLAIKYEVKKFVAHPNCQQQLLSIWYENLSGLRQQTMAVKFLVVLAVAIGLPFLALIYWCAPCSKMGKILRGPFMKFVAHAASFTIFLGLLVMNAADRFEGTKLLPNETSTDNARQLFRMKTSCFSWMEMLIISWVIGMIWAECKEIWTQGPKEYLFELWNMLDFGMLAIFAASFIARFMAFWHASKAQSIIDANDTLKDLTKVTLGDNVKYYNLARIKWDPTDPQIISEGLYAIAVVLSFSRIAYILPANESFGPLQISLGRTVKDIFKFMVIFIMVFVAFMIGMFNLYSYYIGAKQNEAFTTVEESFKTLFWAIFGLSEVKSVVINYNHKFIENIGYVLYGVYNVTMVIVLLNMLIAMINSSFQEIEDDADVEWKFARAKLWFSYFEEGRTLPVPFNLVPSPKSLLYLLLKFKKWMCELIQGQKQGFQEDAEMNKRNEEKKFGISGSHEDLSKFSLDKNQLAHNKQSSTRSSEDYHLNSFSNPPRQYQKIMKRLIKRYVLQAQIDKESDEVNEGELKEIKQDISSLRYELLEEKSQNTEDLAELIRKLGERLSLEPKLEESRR
TRPC4 inh = inhibitors of mouse TRPC4 channel | Q9QUQ5 | HEK293 TRPC4beta/mu-opioid, DAMGO-evoked Fluo4 calcium flux; active compounds read low | B-score at 10 µM | actives 0.39% (n = 300,000) | AID 2247;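 active means B-score over 3 SD under the library average, no early fluorescence shift, positive overall ratio signal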
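Signal: kinetic Fluo4 fluorescence imaging of calcium influx. Material: stable TRPC4beta/mu-opioid receptor HEK293 cells. Probe or stimulus: DAMGO in two steps, submaximal then maximal.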
TRPC4 PAM = allosteric potentiators of mouse TRPC4 channel; AID 2227; HEK293 TRPC4beta/mu-opioid, DAMGO EC20, Fluo-4 Ca2+ flux; active compounds read high; B-score at 10 µM; actives 0.42% (n = 310,000);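 active means B-score of calcium response area above 5 SD of library B-scores, with initial fluorescence ratio within 5 SD of library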;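 further: B-score of integrated fluorescence ratio over time as area under calcium response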
TRPC6 act = activators of mouse TRPC6 channel; Q61143; HEK293-TRPC6 membrane potential dye fluorescence; active compounds read high; B-score at 10 µM; actives 0.13% (n = 310,000);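 active means B-score of the integrated fluorescence ratio above library mean plus 3 SD, and starting fluorescence ratio within library mean plus 5 SD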;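 further: higher score means more depolarization so channel activation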
hERG ctr = hERG (human) inhibition as Kir2.1 counter-screen. shares compounds with Kir21 inh. hERG-expressing cells, thallium flux. inhibition, % at 10 µM. actives 20% (n = 320). AID 2236;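 further: host cells are CHO cells stably expressing hERG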
KCNK9 inh = selectivity of Kir2.1 inhibitors: effect on human KCNK9. shares compounds with Kir21 inh. KCNK9-expressing cells, ion flux inhibition. inhibition, % at 10 µM. actives 5% (n = 320)
Kir21 ephys inh = mouse Kir2.1 inward rectifier channel inhibition. shares compounds with Kir21 inh. Kir2.1 cells, automated patch-clamp current inhibition. inhibition, % at 25 µM. actives 71% (n = 320). AID 463252
* hit, by the source's call; i = inactive. Unless noted, how the calls were made is not given here.

SMILES | Kir21 inh | TRPC4 agonist | TRPC6 inhibitor | TRPC4 inh | TRPC4 PAM | TRPC6 act | others
COc1ccc(CN2C(=O)NC(=O)/C(=C\c3ccco3)C2=O)cc1 | 0.58 | i | i | i | i | i
Cn1c(O)c(/C=C2\N=c3ccccc3=C2CCNC(=S)NC2CC2)c(=O)n(C)c1=O | 1.2 | i | i | i | i | i
O=C(Cc1ccccc1)N1CCN(Cc2cccc(Br)c2)CC1 | -1.2 | i | i | -5* | i | i
C[C@H]1CCCC(=O)CCC/C=C/c2cc(O)cc(O)c2C(=O)O1 | -4.4* | i | i | i | i | i
O=c1[nH]c(=S)n(-c2ccccc2F)c(O)c1C=NCCN1CCNCC1 | 0.32 | i | i | i | i | i
O=C(c1cccc2ccccc12)C1CCCN(Cc2ccon2)C1 (centres undefined) | -2.2 | i | i | i | i | i
CC(C)C(=O)Nc1ccc(S(=O)(=O)N2CC3CC(C2)c2cccc(=O)n2C3)cc1 (centres undefined) | -0.31 | i | i | i | i | i
Cn1c(O)c(/C=N/N2CCOCC2)c(=O)n(C)c1=S | -0.64 | i | i | i | i | i
COc1cc(C)c(CNCCc2c[nH]c3ccccc23)cc1C | -6.9* | 144* | i | i | i | i | hERG ctr=i;KCNK9 inh=i;Kir21 ephys inh=9.0%*
CN(C)C(CNC(=O)Cc1ccc(Br)cc1)c1ccccc1 (centres undefined) | -2.3 | 175* | i | i | i | i
COc1ccc(CN2CCCC(C(=O)c3sccc3C)C2)cc1O (centres undefined) | -6.2* | i | i | -7* | i | i | hERG ctr=i;KCNK9 inh=i;Kir21 ephys inh=i
CC1(C)CC(CCNCc2ccc3c(c2)OCO3)(Cc2ccccc2)CCO1 (centres undefined) | -2.8 | 60* | i | i | i | i
CCOC(=O)c1c(NC(=O)C(c2ccccc2)c2ccccc2)sc2c1C1CCN2CC1 | 0.71 | i | i | i | i | i
CCC(=O)OC1(c2cccc(C)c2)CC(C)N(C)CC1C (centres undefined) | -1.9 | 68* | i | i | i | i
N[C@@H](Cc1c[nH]c2ccccc12)c1nnc(SCc2ccccc2)o1 | -0.93 | i | i | i | i | i
O=P(Nc1c(Cl)cccc1Cl)(c1ccccc1)c1nc2c(s1)CCCC2 (centres undefined) | 0.01 | i | i | i | i | i
CSc1ccc(C(=O)C2CCCN(CCCn3cccn3)C2)cc1 (centres undefined) | -1.5 | 83* | i | i | i | i
COc1ccc(CNCCc2c[nH]c3ccccc23)c(OC)c1C | -8.4* | 182* | i | i | i | i | hERG ctr=i;KCNK9 inh=i;Kir21 ephys inh=4.1%*
O=C(COc1ccc(Cl)cc1)N1CCN(Cc2ccccc2)CC1 | -0.91 | i | i | i | i | i
Cc1ccc(-n2c(O)c(/C=C/C=Nc3ccccc3)c(=O)[nH]c2=O)cc1 | -0.42 | i | i | i | i | i
COc1ccc(CNCCc2ccc3c(c2)OCO3)cc1Br | -12* | 107* | i | i | i | i | hERG ctr=46%*;KCNK9 inh=i;Kir21 ephys inh=82%*
COC(=O)c1ccc(C(C(=O)NC2CCCCC2)N(CCN2CCOCC2)C(=O)Cc2cccs2)cc1 (centres undefined) | 1.6 | i | i | i | i | i
CN[C@@H]1C[C@@H](c2ccc(Cl)c(Cl)c2)c2ccccc21 | -11* | i | i | i | i | i
CCOc1ccc2nc(N=Nc3c(O)[nH]c(=O)[nH]c3=O)sc2c1 | 0.04 | i | i | i | i | i
Clc1ccc(N2CCNCC2)nn1 | -0.04 | i | i | i | 22* | i
SMILES | Kir21 inh | TRPC4 agonist | TRPC6 inhibitor | TRPC4 inh | TRPC4 PAM | TRPC6 act | others
CCOC(=O)c1c(-n2c(C)cc(/C=C3/C(=O)NC(=O)N(CC)C3=O)c2C)sc2c1CCCC2 | -0.58 | i | i | i | i | i
CCC(=O)OC1(Cc2ccc(CC)cc2)CC(C)N(C)CC1C (centres undefined) | -1.4 | 48* | i | -8* | i | i
COc1ccc(CN2CCCC(C(=O)c3ccc(Cl)cc3)C2)c(O)c1 (centres undefined) | -11* | i | i | i | i | i
Cc1cccn2c(=O)c3c(nc12)N1CCC(Cc2ccccc2)CC1C1(C3)C(=O)N(C)C(=O)N(C)C1=O (centres undefined) | 1.1 | i | i | i | i | i
Cc1cc(-c2ccccc2)cc(-c2ccccc2)[n+]1CCc1ccccc1 | -6.9* | i | i | i | i | i
Cc1cccc(CN2CCCC(C(=O)c3cccc(OC(C)C)c3)C2)n1 (centres undefined) | -0.61 | i | i | i | i | i
COc1ccc(C(=O)c2nc3ccccc3n2C(C)C)cc1OC | -0.08 | i | i | i | i | i
Cc1ccc(C2(O)CCN3CCCCC32)cc1 (centres undefined) | -3.2 | i | i | i | i | i
CC1=CC2/C=C(\C)CCC(O)C(O)/C=C/C(=O)C23C(=O)NC(CC(C)C)C3C1C (centres undefined) | -7.1* | i | i | i | i | i
Clc1ccc(C[n+]2c(-c3ccccc3)cc(-c3ccccc3)cc2-c2ccccc2)cc1 | -13* | i | -5.2* | i | i | i
COc1ccc(Br)cc1CN1CCN(C(=O)Cc2ccccc2)CC1 | -3.2 | i | i | -6* | i | i
CC(C)Oc1ccc(CCN)cc1Cl | 0.14 | i | i | i | i | i
Cc1ccc(C(C)C)c(OCC#CCN2CCCC2)c1 | -4.2* | i | i | i | i | i
